Measured values pooled from the literature.
Protocols differ between the studies behind these lines.
Target: Rhodopsin kinase GRK1 (GRK1, Homo sapiens, UniProt Q15835)
One construct used (Q15835 1-563): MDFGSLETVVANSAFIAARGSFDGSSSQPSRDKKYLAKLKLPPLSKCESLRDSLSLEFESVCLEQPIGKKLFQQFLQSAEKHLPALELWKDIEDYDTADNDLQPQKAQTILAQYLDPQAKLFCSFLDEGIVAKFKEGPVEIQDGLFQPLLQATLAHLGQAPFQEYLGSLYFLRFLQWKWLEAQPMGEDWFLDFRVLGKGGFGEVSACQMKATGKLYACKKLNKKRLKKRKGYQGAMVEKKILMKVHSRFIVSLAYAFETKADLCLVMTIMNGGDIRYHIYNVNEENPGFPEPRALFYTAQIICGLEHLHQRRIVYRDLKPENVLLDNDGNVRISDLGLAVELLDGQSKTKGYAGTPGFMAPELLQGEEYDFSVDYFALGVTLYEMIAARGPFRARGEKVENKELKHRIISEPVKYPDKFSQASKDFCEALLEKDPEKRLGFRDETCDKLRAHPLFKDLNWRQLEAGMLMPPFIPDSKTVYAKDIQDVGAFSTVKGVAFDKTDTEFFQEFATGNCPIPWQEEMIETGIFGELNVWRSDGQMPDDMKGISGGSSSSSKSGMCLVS

With `CNCc1ccccc1-c1csc([C@H](C)Nc2nc(C)nc3cc(OC)c(OC)cc23)c1` the remaining binding was 100% (cell-free assay; competition with immobilised ligand; 1 µM).
The ΔTm of `Cn1c2c(Cl)c(Cl)ccc2c2cn[nH]c(=O)c21` is reported as 1.3 °C (thermal stability; DSF; 10 µM).
`CN1CC(Oc2cnc(C#N)cc2-c2ccn3nc(NC(=O)C4CC4)cc3c2)C1` gave an inhibition of 1% (enzyme activity; inhibitor; 1 µM).
`N#CC1c2c([nH]c3c(Cl)c(Cl)ccc23)C(=O)NC12CCCCC2` (racemic) gave a ΔTm of 0.6 °C (thermal stability; DSF; 10 µM).
For `CC(C)(O)[C@H]1CC[C@H](Nc2ccc3ncc(-c4cccc(C(F)(F)F)c4)n3n2)CC1`, the remaining activity was 89.2% (enzyme activity; inhibitor; 1 µM).
With `COc1ccc2cc(OCC3(C(=O)O)CN(C(=O)c4ccc(F)cc4)C3)ccc2c1` the remaining binding was 100% (cell-free assay; competition with immobilised ligand; 1 µM).
For `Nc1ncnc2occ(-c3ccc(NC(=O)Nc4cc(C(F)(F)F)ccc4F)cc3)c12`, the remaining signal was 100% (cell-free assay; inhibitor; 20 µM).
`Cn1c2c(Cl)c(Cl)ccc2c2cc(N)[nH]c(=O)c21` gave a ΔTm of 0.5 °C (thermal stability; DSF; 10 µM).
For `Cc1ccc(NC(=O)c2ccc(C)c(C(F)(F)F)c2)cc1C#Cc1nn(C2CCC(O)CC2)c2ncnc(N)c12` (stereo not drawn), the remaining signal was 94% (cell-free assay; 10 µM).
For `C[C@H](c1ccc(F)cc1)N(Cc1cccc(C(=O)O)c1)C(=O)c1cnc2ccccc2c1`, the remaining binding was 100% (cell-free assay; competition with immobilised ligand; 1 µM).
The remaining activity of `O=C(Nc1cnn(-c2csc(C(=O)NC3COC3)c2)c1)Nc1c(F)cccc1Cl` is reported as 92.9% (enzyme activity; inhibitor; 5 µM).
`Cn1c2c(c3ccc(Cl)c(Cl)c31)C(C#N)C1(CCN(C(=O)OC(C)(C)C)CC1)NC2=O` (racemic) gave a ΔTm of 0 °C (thermal stability; DSF; 10 µM).
The remaining activity of `Cc1sc(C(=O)NC2COC2)cc1-n1cc(NC(=O)Nc2c(F)cccc2Cl)cn1` is reported as 113% (enzyme activity; inhibitor; 10 µM).
For `Cn1c2c(c3ccc(Cl)c(Cl)c31)C(C#N)C1(CCNCC1)NC2=O` (racemic), the ΔTm was 2.4 °C (thermal stability; DSF; 10 µM).
With `O=C(NS(=O)(=O)c1ccc(NCC2CCOCC2)c([N+](=O)[O-])c1)c1ccc(N2CCN(Cc3ccc(C(F)(F)F)cc3-c3ccc(Cl)cc3)CC2)cc1Oc1cnc2[nH]ccc2c1` the remaining binding was 100% (cell-free assay; competition with immobilised ligand; 1 µM).
